Reference: ChEMBL document CHEMBL2390869, “Evolution of novel tricyclic CRTh2 receptor antagonists from a (E)-2-cyano-3-(1H-indol-3-yl)acrylamide scaffold” (Bioorg Med Chem Lett, 2013)
Converted amounts (≈) assume the structure as drawn.

Key:
[1] = biological target: T1, Prostaglandin D2 receptor 2 (Homo sapiens, UniProt Q9Y5Y4); assay: Displacement of [3H]PGD2 from human CRTh2 receptor
T1 sequence (Q9Y5Y4 whole entry): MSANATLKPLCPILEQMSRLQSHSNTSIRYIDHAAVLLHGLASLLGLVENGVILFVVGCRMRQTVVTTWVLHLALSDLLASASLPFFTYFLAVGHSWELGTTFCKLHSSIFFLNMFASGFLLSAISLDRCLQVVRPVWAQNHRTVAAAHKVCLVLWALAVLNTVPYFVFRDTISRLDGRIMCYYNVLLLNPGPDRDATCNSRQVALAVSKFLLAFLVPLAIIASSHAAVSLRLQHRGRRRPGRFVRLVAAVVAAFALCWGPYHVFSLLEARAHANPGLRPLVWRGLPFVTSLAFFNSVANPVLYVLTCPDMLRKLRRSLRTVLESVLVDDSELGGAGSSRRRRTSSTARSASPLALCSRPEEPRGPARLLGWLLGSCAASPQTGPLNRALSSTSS
Summary of the method: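 Human CRTh2 binding assay run in assay buffer. IC50 reported as the mean of at least three experiments.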

[2] = Stability in simulated gastric fluid after 1hr by LC/MS analysis; assay type: physicochemical; conditions: read-out: Stability
Summary of the method: (§1)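 Compound incubated in simulated gastric fluid for 1 h or simulated intestinal fluid for 4 h. Unchanged parent recovered and measured by LC–MS, expressed as % parent.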

[3] = biological target: Prostaglandin E2 receptor EP2 subtype (Homo sapiens, UniProt P43116); assay: Inhibition of PGE2 binding to human EP2 receptor
Prostaglandin E2 receptor EP2 subtype, sequence (P43116 whole entry): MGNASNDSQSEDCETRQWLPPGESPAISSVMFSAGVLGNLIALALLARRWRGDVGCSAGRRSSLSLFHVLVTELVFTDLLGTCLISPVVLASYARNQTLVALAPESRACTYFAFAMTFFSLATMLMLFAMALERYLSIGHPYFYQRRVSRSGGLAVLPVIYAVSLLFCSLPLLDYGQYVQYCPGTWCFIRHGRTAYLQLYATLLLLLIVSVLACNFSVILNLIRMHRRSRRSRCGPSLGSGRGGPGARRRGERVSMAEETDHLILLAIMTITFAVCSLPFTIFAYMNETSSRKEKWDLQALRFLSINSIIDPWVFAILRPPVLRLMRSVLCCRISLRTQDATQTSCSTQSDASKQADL

[4] = Stability in simulated intestinal fluid after 4 hrs by LC/MS analysis; assay type: physicochemical; conditions: read-out: Stability; summary of the method: as §1
[5] = Cmax in Wistar rat at 10 mg/kg, po and 1 mg/kg, iv; assay type: ADME, organism-based; conditions: in vivo
Summary of the method: (§2)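 Single doses given to three male Wistar rats per route: 10 mg/kg orally and 1 mg/kg intravenously, as a solution in 20% propyleneglycol/80% buffer. Plasma PK parameters were derived. CL, terminal T1/2 and Vss come from the intravenous arm. AUC0–last comes from the oral arm.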

Cytochrome P450 3A4 = Cytochrome P450 3A4 (Homo sapiens, UniProt P08684); assay: Inhibition of CYP3A4 (unknown origin); assay type: ADME
Cytochrome P450 3A4, sequence (P08684 whole entry): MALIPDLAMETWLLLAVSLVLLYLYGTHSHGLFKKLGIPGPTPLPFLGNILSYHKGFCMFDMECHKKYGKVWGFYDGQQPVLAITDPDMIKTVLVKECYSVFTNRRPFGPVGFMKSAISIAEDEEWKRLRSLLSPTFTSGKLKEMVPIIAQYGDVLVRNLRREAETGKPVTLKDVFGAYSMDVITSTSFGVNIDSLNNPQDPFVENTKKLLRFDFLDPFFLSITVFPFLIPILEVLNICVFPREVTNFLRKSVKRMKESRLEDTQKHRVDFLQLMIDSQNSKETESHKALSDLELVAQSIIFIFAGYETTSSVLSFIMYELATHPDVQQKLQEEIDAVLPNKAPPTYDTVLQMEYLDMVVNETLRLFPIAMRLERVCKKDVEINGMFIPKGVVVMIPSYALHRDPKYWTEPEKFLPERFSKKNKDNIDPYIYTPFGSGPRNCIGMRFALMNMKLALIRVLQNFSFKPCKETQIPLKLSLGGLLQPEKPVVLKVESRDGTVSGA

[6] = Terminal half life in Wistar rat at 10 mg/kg, po and 1 mg/kg, iv; assay type: ADME, organism-based; conditions: in vivo, read-out: beta t1/2 (converted); summary of the method: as §2
[7] = biological target: T2, Prostaglandin D2 receptor (Homo sapiens, UniProt Q13258); assay: Inhibition of PGD2 binding to human DP1 receptor
T2 sequence (Q13258 whole entry): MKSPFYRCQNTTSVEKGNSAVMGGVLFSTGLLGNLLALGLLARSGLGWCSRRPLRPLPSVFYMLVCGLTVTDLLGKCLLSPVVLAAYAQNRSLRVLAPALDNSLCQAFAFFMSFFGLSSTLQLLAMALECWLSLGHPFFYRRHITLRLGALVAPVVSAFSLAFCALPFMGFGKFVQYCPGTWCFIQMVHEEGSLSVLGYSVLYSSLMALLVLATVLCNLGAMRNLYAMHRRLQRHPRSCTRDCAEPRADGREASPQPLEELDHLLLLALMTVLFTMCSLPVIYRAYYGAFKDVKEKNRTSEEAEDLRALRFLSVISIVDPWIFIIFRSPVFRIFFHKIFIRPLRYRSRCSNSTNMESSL

[8] = biological target: T3, Prostaglandin E2 receptor EP3 subtype (Homo sapiens, UniProt P43115); assay: Antagonist activity at human EP3 receptor assessed as inhibition of PGE2-induced Ca2+ mobilization by FLIPR assay; assay type: functional
T3 sequence (P43115 whole entry): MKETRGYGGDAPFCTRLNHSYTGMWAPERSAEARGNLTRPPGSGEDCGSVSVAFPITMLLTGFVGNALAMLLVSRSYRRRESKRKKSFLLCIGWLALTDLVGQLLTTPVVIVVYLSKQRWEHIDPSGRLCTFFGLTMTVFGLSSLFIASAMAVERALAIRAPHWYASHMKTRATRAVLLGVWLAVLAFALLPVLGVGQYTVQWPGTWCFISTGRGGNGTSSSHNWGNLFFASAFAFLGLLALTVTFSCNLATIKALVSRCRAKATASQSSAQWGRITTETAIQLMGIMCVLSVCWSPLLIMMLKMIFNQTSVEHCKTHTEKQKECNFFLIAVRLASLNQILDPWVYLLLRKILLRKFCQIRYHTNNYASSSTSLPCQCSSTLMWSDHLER
Summary of the method: (§3)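 Antagonism measured as inhibition of agonist-induced Ca2+ mobilization by FLIPR: PGE2 as agonist for human EP1 and EP3, U46619 as agonist for human TP. Values are IC50.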

[9] = Oral bioavailability in Wistar rat at 10 mg/kg; assay type: ADME, organism-based; conditions: in vivo; summary of the method: as §2
[10] = biological target: T1, Prostaglandin D2 receptor 2; assay: Displacement of [3H]PGD2 from human CRTh2 receptor in presence of human serum albumin
Summary of the method: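 Human CRTh2 binding assay run with 0.5% human serum albumin added to the assay buffer to mimic binding to blood proteins. IC50 is reported as the mean of at least three experiments.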

[11] = Metabolic stability in human plasma assessed as compound remaining after 4 hrs; assay type: ADME, cell-free; conditions: read-out: Stability
Summary of the method: (§4)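 Compound incubated in rat and human plasma for up to 4 h. Unchanged parent quantified by LC–MS, reported as % parent remaining at 4 h plus elimination half-life.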

[12] = Solubility of the compound in buffer at pH 7; assay type: physicochemical
Summary of the method: (§5)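 Solubility measured in buffered aqueous solution at pH 4 and pH 7, and in water, where the final pH of the aqueous solution was 4.6.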

Cytochrome P450 2C9 = Cytochrome P450 2C9 (Homo sapiens, UniProt P11712); assay: Inhibition of CYP2C9 (unknown origin); assay type: ADME
Cytochrome P450 2C9, sequence (P11712 whole entry): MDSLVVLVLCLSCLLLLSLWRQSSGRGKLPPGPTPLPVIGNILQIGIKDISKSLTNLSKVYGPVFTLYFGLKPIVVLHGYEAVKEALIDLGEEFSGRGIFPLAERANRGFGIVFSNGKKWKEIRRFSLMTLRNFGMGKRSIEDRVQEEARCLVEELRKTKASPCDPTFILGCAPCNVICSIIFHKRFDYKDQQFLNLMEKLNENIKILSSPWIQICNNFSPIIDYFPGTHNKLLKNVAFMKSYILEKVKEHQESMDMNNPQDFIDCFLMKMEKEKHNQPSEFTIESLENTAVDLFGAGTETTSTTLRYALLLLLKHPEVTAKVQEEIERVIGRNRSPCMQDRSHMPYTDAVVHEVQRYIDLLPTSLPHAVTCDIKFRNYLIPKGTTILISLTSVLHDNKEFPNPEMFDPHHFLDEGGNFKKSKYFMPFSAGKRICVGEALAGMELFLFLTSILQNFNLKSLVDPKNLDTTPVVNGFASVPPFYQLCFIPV

[13] = biological target: T1, Prostaglandin D2 receptor 2; assay: Antagonist activity at PGD2-induced human CRTh2 receptor activation expressed in HEK293 cells assessed as intracellular Ca2+ liberation by FLIPR assay; assay type: functional, cell-based
Summary of the method: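 HEK-293 cells stably expressing human CRTh2 were stimulated with PGD2. Antagonism of intracellular Ca2+ liberation was read by FLIPR. IC50 is the mean of at least three experiments.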

[14] = AUC (0 to last) in Wistar rat at 10 mg/kg, po; assay type: ADME, organism-based; set-up: time 0 - last, dose 10 mg/kg, route oral; conditions: plasma; summary of the method: as §2
[15] = Metabolic stability in rat plasma assessed as compound remaining after 4 hrs; assay type: ADME, cell-free; conditions: read-out: Stability; summary of the method: as §4
[16] = Solubility of the compound in buffer at pH 4; assay type: physicochemical; summary of the method: as §5
Cytochrome P450 2D6 = Cytochrome P450 2D6 (Homo sapiens, UniProt P10635); assay: Inhibition of CYP2D6 (unknown origin); assay type: ADME
Cytochrome P450 2D6, sequence (P10635 whole entry): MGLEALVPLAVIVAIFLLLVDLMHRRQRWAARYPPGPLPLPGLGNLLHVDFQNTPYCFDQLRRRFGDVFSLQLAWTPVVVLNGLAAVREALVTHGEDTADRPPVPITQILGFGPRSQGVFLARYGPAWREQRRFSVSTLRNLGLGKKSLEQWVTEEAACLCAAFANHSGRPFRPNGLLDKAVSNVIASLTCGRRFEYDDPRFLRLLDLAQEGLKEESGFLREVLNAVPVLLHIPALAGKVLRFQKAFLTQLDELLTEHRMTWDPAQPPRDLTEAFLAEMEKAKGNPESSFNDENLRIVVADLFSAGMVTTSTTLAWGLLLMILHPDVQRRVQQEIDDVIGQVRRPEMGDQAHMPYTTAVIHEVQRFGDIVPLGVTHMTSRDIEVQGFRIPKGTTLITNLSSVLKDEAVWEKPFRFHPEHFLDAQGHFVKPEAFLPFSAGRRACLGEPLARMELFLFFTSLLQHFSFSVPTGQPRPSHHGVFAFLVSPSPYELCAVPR

[17] = Volume of distribution at steady state in Wistar rat at 10 mg/kg, po and 1 mg/kg, iv; assay type: ADME, organism-based; conditions: in vivo, read-out: Vdss; summary of the method: as §2
[18] = biological target: Prostaglandin E2 receptor EP4 subtype (Homo sapiens, UniProt P35408); assay: Inhibition of PGE2 binding to human EP4 receptor
Prostaglandin E2 receptor EP4 subtype, sequence (P35408 whole entry): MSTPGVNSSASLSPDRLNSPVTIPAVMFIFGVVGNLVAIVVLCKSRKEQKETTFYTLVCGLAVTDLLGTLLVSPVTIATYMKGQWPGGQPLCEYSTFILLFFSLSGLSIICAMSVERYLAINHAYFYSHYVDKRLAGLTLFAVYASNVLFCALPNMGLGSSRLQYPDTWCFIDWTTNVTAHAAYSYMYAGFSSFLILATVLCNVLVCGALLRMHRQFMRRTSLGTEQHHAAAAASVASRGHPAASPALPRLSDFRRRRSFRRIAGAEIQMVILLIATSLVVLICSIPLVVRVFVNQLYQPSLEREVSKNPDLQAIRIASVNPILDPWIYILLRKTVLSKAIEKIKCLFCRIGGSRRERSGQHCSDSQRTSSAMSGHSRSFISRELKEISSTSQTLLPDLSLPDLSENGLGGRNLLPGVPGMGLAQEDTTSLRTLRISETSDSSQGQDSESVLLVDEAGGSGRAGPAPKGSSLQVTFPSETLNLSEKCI

[19] = Aqueous solubility of the compound in water at pH 4.6; assay type: physicochemical; summary of the method: as §5
Thromboxane A2 receptor = biological target: T4, Thromboxane A2 receptor (Homo sapiens, UniProt P21731); assay: Antagonist activity at human TP2 receptor assessed as inhibition of U46619-induced Ca2+ mobilization by FLIPR assay; assay type: functional; summary of the method: as §3
T4 sequence (P21731 whole entry): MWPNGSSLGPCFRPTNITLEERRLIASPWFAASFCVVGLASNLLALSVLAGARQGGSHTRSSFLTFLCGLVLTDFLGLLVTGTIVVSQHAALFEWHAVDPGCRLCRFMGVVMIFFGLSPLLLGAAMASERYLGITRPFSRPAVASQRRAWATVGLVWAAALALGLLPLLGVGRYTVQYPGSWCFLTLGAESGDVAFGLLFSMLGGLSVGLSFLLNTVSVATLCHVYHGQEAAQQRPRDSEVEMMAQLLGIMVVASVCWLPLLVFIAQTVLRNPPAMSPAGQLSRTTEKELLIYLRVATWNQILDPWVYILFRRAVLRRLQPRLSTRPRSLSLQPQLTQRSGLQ

[20] = biological target: T5, Prostaglandin E2 receptor EP1 subtype (Homo sapiens, UniProt P34995); assay: Antagonist activity at human EP1 receptor assessed as inhibition of PGE2-induced Ca2+ mobilization by FLIPR assay; assay type: functional; summary of the method: as §3
T5 sequence (P34995 whole entry): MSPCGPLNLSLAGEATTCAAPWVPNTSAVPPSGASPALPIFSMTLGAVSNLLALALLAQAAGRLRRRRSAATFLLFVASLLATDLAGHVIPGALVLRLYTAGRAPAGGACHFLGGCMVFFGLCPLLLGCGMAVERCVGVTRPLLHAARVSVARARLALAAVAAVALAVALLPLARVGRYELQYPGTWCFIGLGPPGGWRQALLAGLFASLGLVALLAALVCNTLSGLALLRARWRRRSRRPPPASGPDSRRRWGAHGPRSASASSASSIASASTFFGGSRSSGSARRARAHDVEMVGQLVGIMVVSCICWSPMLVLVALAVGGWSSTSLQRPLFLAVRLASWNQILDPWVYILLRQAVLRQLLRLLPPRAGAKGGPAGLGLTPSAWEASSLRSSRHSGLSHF

[21] = Clearance in Wistar rat at 10 mg/kg, po and 1 mg/kg, iv; assay type: ADME, organism-based; conditions: in vivo; summary of the method: as §2

**Q.** Which IC50 [1] does the source give for `CN(C(=O)/C(C#N)=C/c1cn(CC(=O)O)c2cccc(Cl)c12)c1ccccc1` here?
**A.** 5 nM

**Q.** With `Cc1ccc2c(c1)c(/C=C(\C#N)C(=O)N(C)c1ccccc1)cn2CC(=O)O` as the compound, how does the IC50 [1] read?
**A.** 7 nM

**Q.** Which IC50 [1] does the source give for `O=C(O)Cn1cc(/C=C/C(=O)Nc2ccccc2)c2ccccc21` here?
**A.** 4400 nM

**Q.** For `CCCCCC(=O)N1CCc2c(c3ccccc3n2CC(=O)O)C1`, which IC50 [1] is on record?
**A.** 210 nM

**Q.** For `CN(C(=O)/C(C#N)=C/c1cn(CC(=O)O)c2cccc(F)c12)c1ccccc1`, which IC50 [1] is on record?
**A.** 10 nM

**Q.** For `N#C/C(=C\c1cn(CC(=O)O)c2ccccc12)C(=O)N(Cc1ccccc1)c1ccccc1`, which IC50 [1] is on record?
**A.** 30 nM

**Q.** For `O=C(O)Cn1c2c(c3ccccc31)CN(C(=O)Cc1ccccc1)CC2`, which IC50 [1] is on record?
**A.** 200 nM

**Q.** What does the source list for `O=C(O)Cn1c2c(c3ccccc31)CN(C(=O)c1ccccc1)CC2`?
**A.** remaining at 1 h [2]: 100%; IC50 [3]: > 10000 nM; remaining at 4 h [4]: 100%; Cmax [5]: 600 ng/mL; IC50 (Cytochrome P450 3A4): > 50000 nM; half-life [6]: 2.3 h; IC50 [7]: > 10000 nM; IC50 [8]: > 10000 nM; bioavailability [9]: 14%; IC50 [10]: 15 nM; IC50 [1]: 17 nM; remaining at 4 h [11]: 90%; solubility [12]: 810 µg/mL (≈ 2420 µM); IC50 (Cytochrome P450 2C9): > 15000 nM; IC50 [13]: 170 nM; AUC(0-t) [14]: 6300 ng·h/mL; remaining at 4 h [15]: 90%; solubility [16]: 515 µg/mL (≈ 1540 µM); IC50 (Cytochrome P450 2D6): > 50000 nM; Vd [17]: 0.5 L/kg; IC50 [18]: > 10000 nM; solubility [19]: 64 µg/mL (≈ 191 µM); IC50 (Thromboxane A2 receptor): > 25000 nM; IC50 [20]: > 10000 nM; clearance [21]: 4.6 mL/min/kg

**Q.** With `N#C/C(=C\c1cn(CC(=O)O)c2ccccc12)C(=O)Nc1cccc(Br)c1` as the compound, how does the IC50 [1] read?
**A.** 500 nM

**Q.** What about the IC50 [13] of the same compound?
**A.** 600 nM

**Q.** Which IC50 [1] does the source give for `O=C(O)Cn1c2c(c3ccccc31)CN(C(=O)Nc1ccccc1)CC2` here?
**A.** 430 nM

**Q.** With `O=C(O)Cn1cc(/C=C(\Cl)C(=O)Nc2ccccc2)c2ccccc21` as the compound, how does the IC50 [1] read?
**A.** 560 nM

**Q.** For `N#C/C(=C\c1cn(CCCC(=O)O)c2ccccc12)C(=O)Nc1ccccc1`, which IC50 [1] is on record?
**A.** 2600 nM

**Q.** Which IC50 [1] does the source give for `CN(C(=O)/C(C#N)=C/c1cn(CC(=O)O)c2c(F)cccc12)c1ccccc1` here?
**A.** 100 nM

**Q.** For `Cc1cccc2c1c(/C=C(\C#N)C(=O)N(C)c1ccccc1)cn2CC(=O)O`, which IC50 [1] is on record?
**A.** 10 nM

**Q.** With `Cc1ccc2c(/C=C(\C#N)C(=O)N(C)c3ccccc3)cn(CC(=O)O)c2c1` as the compound, how does the IC50 [1] read?
**A.** 690 nM

**Q.** With `CCCCN(C(=O)/C(C#N)=C/c1cn(CC(=O)O)c2ccccc12)c1ccccc1` as the compound, how does the IC50 [1] read?
**A.** 20 nM

**Q.** With `O=C(O)Cn1c2ccccc2c2cc(C(=O)Nc3ccccc3)ccc21` as the compound, how does the IC50 [1] read?
**A.** 490 nM
